Results as given in PMC10965878 (Infectious Diseases and Therapy, 2024).
Several values for one entry are separate records, joined by “and”; a condition that tells them apart may be missing. Equal values may be shown once. Read-outs that look alike come from different tables or passages of the source.

Key:
[1] = tested on: plasma protein; experiment: Unbound fraction in plasma; type: in vivo; details: human, oral, 375 mg, protein binding rate (= [1 − unbound fraction] × 100), humans
[2] = Safety assessment: treatment-emergent adverse events; type: in vivo, human; details: single oral 375 mg
Method in brief: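 Open-label, nonrandomized, parallel-group Phase 1 study in adults with mild, moderate or severe renal impairment (severe excluded if hemodialysis-dependent) and normal renal function. Normal-function controls were matched to moderate-impairment participants by sex, age (± 5 years) and BMI (± 10%). Each received a single oral 375 mg dose as three 125-mg tablets. TEAEs were recorded for nature, frequency and severity, and coded by MedDRA v25.0 System Organ Class/Preferred Term in all treated participants.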

[3] = for AUC0–last GLS mean ratio / t1/2,z GLS mean ratio / Ae (cumulative amount excreted unchanged in urine) / CL/F / Feu (fraction of dose excreted unchanged into urine): single oral 375 mg; for Ae (cumulative amount excreted unchanged in urine) / CL/F / Feu (fraction of dose excreted unchanged into urine): geometric mean (CV%)
[4] = tested on: organic cation transporter (OCT) 2; details: in vitro; cited from earlier work
[5] = tested on: multidrug and toxin extrusion (MATE) 1; details: in vitro; cited from earlier work
[6] = tested on: MATE-2K; details: in vitro; cited from earlier work
[7] = tested on: plasma protein; details: mice; cited from earlier work
[8] = tested on: plasma protein; details: hamsters; cited from earlier work
[9] = 750 mg once followed by 250 mg once daily for 4 days (750/250 mg); cited from earlier work
[10] = mild impairment/normal function
[11] = moderate impairment/normal function
[12] = severe impairment/normal function

## Cn1cnc(Cn2c(=O)[nH]/c(=N\c3cc4cn(C)nc4cc3Cl)n(Cc3cc(F)c(F)cc3F)c2=O)n1 [ensitrelvir]
[1]
  fraction unbound: 0.983 to 0.988
[2]; mild renal impairment (N = 8)
  Any treatment-related TEAE: 1 (12.5) n (%)
[2]; moderate renal impairment (N = 8)
  Any treatment-related TEAE: 1 (12.5) n (%)
[2]; all groups
  severity category of all TEAEs and treatment-related TEAEs: mild or moderate
[3]; [10]
  AUC0–last GLS mean ratio: 1.4303
  t1/2,z GLS mean ratio: 1.19 and 1.1855
[3]; mild renal impairment
  Ae (cumulative amount excreted unchanged in urine): 45.7 (44.7) mg
  CL/F: 0.262 (20.8) L/h
  Feu (fraction of dose excreted unchanged into urine): 12.2 (44.7) %
[3]; [11]
  AUC0–last GLS mean ratio: 1.4780
  t1/2,z GLS mean ratio: 1.24 and 1.2434
[3]; moderate renal impairment
  Ae (cumulative amount excreted unchanged in urine): 58.6 (20.6) mg
  CL/F: 0.253 (26.0) L/h
  Feu (fraction of dose excreted unchanged into urine): 15.6 (20.6) %
[3]; normal renal function
  Ae (cumulative amount excreted unchanged in urine): 54.8 (29.5) mg
  CL/F: 0.376 (26.0) L/h
  Feu (fraction of dose excreted unchanged into urine): 14.6 (29.5) %
[3]; renal impairment vs normal renal function
  increased AUC level with renal impairment: < 2 fold
[3]; [12]
  AUC0–last GLS mean ratio: 1.5475
  t1/2,z GLS mean ratio: 1.61 and 1.6072
[3]; severe renal impairment
  Ae (cumulative amount excreted unchanged in urine): 49.2 (26.5) mg
  CL/F: 0.235 (26.1) L/h
  Feu (fraction of dose excreted unchanged into urine): 13.1 (26.5) %
[4]
  substrate for OCT2: not a substrate
[5]
  substrate for MATE1: not a substrate
[6]
  substrate for MATE-2K: not a substrate
[7]
  protein binding rate: 97.6%
[8]
  protein binding rate: 98.3%
[9]
  tolerability: demonstrated tolerability
